From PubChem BioAssay
A selection: hits, their analogues and other compounds. The true share with any hit is near 1.6%.
STEP block: blocks human striatal-enriched tyrosine phosphatase; recombinant STEP, OMFP fluorogenic substrate, fluorescence; inhibition, % at 20 µM; 0.25% of 360,000 active;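 active = inhibition at 20 µM, scaled per plate between control wells, above about 37%, limit read from the data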;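 also: 0% = DMSO with enzyme and substrate and 100% = substrate only without enzyme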
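medium = Bis-Tris buffer pH 6.0, 2.5 mM DTT, 0.005% Tween 20 | test system = STEP (striatal-enriched tyrosine phosphatase) enzyme, cell-free | measure = normalized % inhibition | compound dosing = 20 µM, 1% DMSO | also added = 25 µM OMFP | schedule = reaction 20 min, ambient temperature | measured by = fluorescence read at 480 nm ex / 540 nm em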
Scp-1 inhibitor: blocks human Scp-1 phosphatase activity; Q9GZU7; Recombinant Scp1, phosphopeptide, malachite green phosphate absorbance; inhibition, % at 20 µM; 0.88% of 340,000 active; AID 493091;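 active = inhibition above about 50% at 20 µM, limit read from the data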;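 also: plate controls were DMSO wells with enzyme for no effect and wells lacking enzyme for full effect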
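System: SCP-1 catalytic domain; Reagent: Phospho 17-mer peptide substrate; Doses: one concentration, 20 µM, with 1.0% DMSO; Incubation: 45 min room-temperature reaction, 5 min colour, 30 min stabiliser; Signal: Phosphate-binding colour reagent, absorbance read at 630 nm.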
DNMT1 block: DNMT1 (human) enzyme inhibition; P26358; DNMT1 molecular beacon, Hinp1I cleavage, fluorescence; inhibition (reported as % activation of signal), % at 10 µM; 0.83% of 360,000 active; in the data active = inhibition above about 50%
SUMO1 PPI mod: alters human SUMO1 binding to SIM partners; P63165; SUMO1 binding to a labelled peptide, TR-FRET, 1 h; inhibition, % at 20 µM; 0.33% of 360,000 active; AID 602429; in the data active = inhibition above about 37%
CFTR F508del cor: correctors of CFTR F508del function in bronchial epithelial cells. 0.36% of 350,000 active. CFBE cells, YFP halide quenching; stimulated with forskolin plus potentiator P3; % fluorescence drop versus neutral controls. AID 720511. activity (quench increase), % at 7.58 µM;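 active = mean added fluorescence quench of at least 8% versus neutral control, with both replicates also reaching 8%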;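 also: cells transiently co-express mutant CFTR-F508del with the halide-sensitive YFP; corrector assay measuring rescue of mutant channel to the surface after 24 h compound exposure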
LMPTP block: LMPTP (human) inhibition; 0.22% of 360,000 active; recombinant LMPTP-A, OMFP fluorogenic substrate, fluorescence intensity; inhibition, % at 20 µM; P24666;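 active = compounds that cut the enzyme signal by at least half of the control window in the single-dose screen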;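 also: plate controls were DMSO wells with enzyme plus substrate for no effect and substrate without enzyme for full effect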
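Material: LMPTP-A; amount: 0.625 nM enzyme; doses: single 20 µM dose; times: reaction 50 min, room temperature, dark; technique: fluorescence intensity of OMFP turnover product; benchmarks: no-enzyme and uninhibited controls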
* hit, by the source's call; / = no result shown; ! = not confirmed by another sample.

SMILES	STEP block	Scp-1 inhibitor	DNMT1 block	SUMO1 PPI mod	CFTR F508del cor	LMPTP block
COC(=O)[C@@H]1[C@@H](CO)[C@@H]2Cn3c(ccc(-c4cccc(C(=O)N(C)C)c4)c3=O)[C@H]1N2CC1CC1	/	/	/	/	-1	/
O=C(O)Cn1cc(/C=C2\C(=O)NC(=O)N(Cc3ccco3)C2=O)c2ccccc21	7	53*	90*	27	1	5
CCN(CC)C(=O)c1ccc2c(c1)C1C(Cl)C(Sc3ccccc3[N+](=O)[O-])CC1C(C(=O)O)N2 (centres undefined)	6	24	64*	65*	/	50
C[C@@H](N)Cc1cnc[nH]1	-2	24	0	-7	11*	-10
C=C1C(=O)OC2CC3(C)OC3CCC(C)=CC(OC(C)=O)C12 (centres undefined)	-2	-3	-1	7	-1	0
O=c1[nH]c2ccccc2n1C1CCN(Cc2ccc(-c3[nH]c4cc5ncnc5cc4nc3-c3ccccc3)cc2)CC1	/	/	/	-4	3	84*
C[C@H]1O[C@@H](OC2CC[C@]3(C=O)[C@H]4CC[C@]5(C)[C@@H](C6=CC(=O)OC6)CC[C@]5(O)[C@@H]4CC[C@]3(O)C2)CC2OC(C)(C)OC21 (some centres undefined)	0	1	-3	4	8.6*	1
COC(=O)[C@H]1[C@H](CO)[C@H]2Cn3c(ccc(-c4cncnc4)c3=O)[C@@H]1N2S(=O)(=O)c1ccccc1C	/	/	/	/	1	/
CC=Cc1ccc2n(c1=O)C[C@H]1[C@H](CO)[C@@H](C(=O)O)[C@@H]2N1S(=O)(=O)c1ccccc1C (mixture of isomers)	/	/	/	/	0	/
CCCNC(=O)N1[C@@H]2c3ccc(-c4cccc(C(=O)N(C)C)c4)c(=O)n3C[C@H]1[C@H](CO)[C@H]2C(=O)O	/	/	/	/	0	/
O=C1CNC[C@H]2[C@@H](c3ccc(Br)cc3)[C@H](CO)N12	/	/	/	/	-3	/
CCCCn1c(NS(=O)(=O)c2ccccc2)c(C(=O)OCC)c2nc3ccccc3nc21	3	-14	68*	49*	/	9
c1ccc2nc(N3CCNCC3)ccc2c1	-2	-14	0	2	9.8*!	-3
CN1CCc2cc3c(c4c2C1Cc1ccccc1-4)OCO3 (centres undefined)	2	5	59*	-10	0	9
O=C1Nc2ccccc2/C1=C/c1cnc[nH]1	2	82*	0	-11	-1	-1
CCC(C)NC(=O)c1c(N)n(Cc2ccc3c(c2)OCO3)c2nc3ccccc3nc12 (centres undefined)	0	-5	36	40*	/	8
CSc1nc(N)c(N=Nc2ccc([As](=O)(O)O)cc2)c(=O)[nH]1	0	16	18	39*	0	43
CNCC(=O)c1ccc(O)c(O)c1	2	/	2	3	2	56*
CN1CCN(C(=O)CN=[N+]=[N-])CC1	/	/	/	/	2	/
C=CCC1(CC)C(=O)NC(=S)NC1=O	-1	7	2	42*	0	-1
CN(C)C(=O)[C@@H]1[C@@H](CO)[C@@H]2Cn3c(cccc3=O)[C@H]1N2CC1CC1	/	/	/	/	2	/
c1ccc2c(N3CCNCC3)cccc2c1	0	-14	-3	1	3	-3
C=C1C(=O)O[C@@H]2C[C@@H](C)[C@H]3C=CC(=O)[C@]3(O)C[C@@H]12	-1	-8	-31	53*	-9	1
O=C(O)C[C@H]1CC[C@@H]2NC[C@H](O)COC[C@H]2O1	/	/	/	/	-3	/
O=C1NC(=O)N(c2ccccc2)C(=O)/C1=C\c1ccc([N+](=O)[O-])s1	/	17	/	/	4	/
SMILES	STEP block	Scp-1 inhibitor	DNMT1 block	SUMO1 PPI mod	CFTR F508del cor	LMPTP block
CC1(C)C2([N+](=O)[O-])CN3CN(C2)CC1([N+](=O)[O-])C3	1	7	6	39*	-1	-1
Cc1cc2c(C(C)C)c(O)c(O)c(C=O)c2c(O)c1-c1c(C)cc2c(C(C)C)c(O)c(O)c(C=O)c2c1O	-4	/	22	58*	2	12
O=C(Cc1ccccc1)N1CCCCN2[C@@H](CO)[C@H](c3ccc(C#Cc4ccccc4)cc3)[C@@H]2C1	/	/	/	/	1	/
C=CCN1C(=O)NC(=O)/C(=C/c2ccoc2)C1=O	1	28	50*	5	/	0
Cn1ncnc2c(=O)n(C)c(=O)nc1-2	85*	-8	109*	29	/	75*
Cc1cc(/C=C2\C(=O)NC(=O)N(c3ccccc3)C2=O)c(C)n1-c1ccc(C(=O)O)c(Cl)c1	46*	40	40	-3	0	1
C/C=C/c1ccc([C@@H]2[C@@H](CO)N3CCCCN(C(=O)Cc4ccncc4)C[C@@H]23)cc1	/	/	/	/	1	/
COc1ccc(OC(=O)N(C)C[C@@H]2OCc3ccccc3-c3c(n(C)c4ccccc34)C(=O)N([C@@H](C)CO)C[C@@H]2C)cc1	/	/	/	/	2	/
CC1(C)OC(c2ccccc2)=C/C(=C/C=C2C(=O)NC(=S)NC2=O)O1	/	-5	/	/	17*	/
Cc1ccccc1-c1ccc([C@@H]2[C@@H](CO)N3CCCCN(C(=O)Cc4ccccn4)C[C@@H]23)cc1	/	/	/	/	-2	/
O=C(O)c1cccc2c1NC(c1cccc([N+](=O)[O-])c1)C1CC(Sc3ccccc3[N+](=O)[O-])C(Cl)C21 (centres undefined)	8	1	85*	41*	-1	36
CCC(C)C(=O)N[C@@H](c1ccccc1)[C@@H](O)C(=O)O[C@H]1C[C@@]2(O)[C@@H](OC(=O)c3ccccc3)C3[C@](C)(C(=O)[C@H](OC(C)=O)C(=C1C)C2(C)C)[C@@H](O)C[C@H]1OC[C@@]31OC(C)=O (some centres undefined)	1	50	-14	5	11*	0
C=C(C)CC1(CC)C(=O)NC(=S)NC1=O	-4	-4	3	2	-3	-2
Cc1cccc(-n2c(O)c(/C=C/C=Nc3ccccc3)c(=O)[nH]c2=O)c1	-16	-4	55*	-29	/	1
Cc1ccc2c(c1)C1C[N+](C)(CC(=O)c3ccc(Cl)cc3Cl)CCC1N2C(=O)c1ccc(F)cc1 (centres undefined)	-2	95*	7	-11	3	0
Cc1ccc2c(c1)C1CN(C)CCC1N2C(=O)c1cccs1 (centres undefined)	-3	-12	-1	2	0	0
O=c1[nH]c2cc(Cl)ccc2n1C1CCN(Cc2ccc(-c3nc4ccccc4nc3-c3ccccc3)cc2)CC1	/	/	/	/	-2	/
C/C=C/c1ccc(C2[C@H]3CNC[C@@H]2N3CC2CC2)cc1 (some centres undefined)	/	/	/	/	-2	/
CCCNC(=O)N1[C@@H]2Cn3c(ccc(-c4cccc(C(=O)N(C)C)c4)c3=O)[C@H]1[C@@H](C(=O)O)[C@@H]2CO	/	/	/	/	1	/
